Results: ChEMBL document CHEMBL4613272, “Anti-HIV-Active Nucleoside Triphosphate Prodrugs” (J Med Chem, 2020)

Columns and labels:
[1] = Half life in pH 7.3 phosphate buffered saline by HPLC analysis; format: physicochemical
In short: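 Prodrug from 50 mM DMSO-d6 stock diluted to 1.9 mM with water/DMSO-d6. Reaction started by adding phosphate buffer (50 mM stock, pH 7.3). Products followed by analytical RP18 HPLC with TBAA or TEAA buffer/acetonitrile gradient.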

[2] = Selectivity index, ratio of CC50 for human CEM cells to EC50 for HIV1 HE infected in human CEM/0 cells; conditions: CEM cells (CC50) and HIV1 HE infected CEM/0 cells (EC50)
[3] = tested on: Human immunodeficiency virus 2; assay: Antiviral activity against HIV2 ROD infected in human CEM/0 cells assessed as inhibition of virus-induced giant cell formation measured after 4 to 5 days by microscopic analysis; conditions: Human immunodeficiency virus 2, ISOLATE ROD, CCRF-CEM
[4] = tested on: Human immunodeficiency virus 2; assay: Antiviral activity against HIV2 ROD infected in thymidine kinase-deficient human CEM cells assessed as inhibition of virus-induced giant cell formation measured after 4 to 5 days by microscopic analysis; conditions: Human immunodeficiency virus 2, ISOLATE ROD, CCRF-CEM
[5] = Cytotoxicity against human CEM cells assessed as reduction in cell proliferation; format: cell-based; conditions: CEM cells (CCRF-CEM)
In short: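 CC50 is the compound concentration inhibiting CEM CD4+ T-cell proliferation by 50%. Mean ± SD of n=2-3 independent experiments.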

[6] = tested on: Human immunodeficiency virus 1; assay: Antiviral activity against HIV1 HE infected in human CEM/0 cells assessed as inhibition of virus-induced giant cell formation measured after 4 to 5 days by microscopic analysis; conditions: Human immunodeficiency virus 1, HE, CCRF-CEM
[7] = Half life in pH 7.3 phosphate buffered saline in presence of pig liver esterase by HPLC analysis; format: ADME, Sus scrofa
In short: (§1)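 Prodrug diluted from 50 mM DMSO stock through a 6.0 mM intermediate into DMSO/50 mM PBS pH 7.3. Started with pig liver esterase (3 mg/mL solution in PBS) and shaken at 37 °C, 800 rpm. Aliquots quenched in MeOH at intervals, filtered, stored in liquid nitrogen and analysed by RP18 HPLC.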

[8] = Prodrug conversion in pH 7.3 phosphate buffered saline assessed as pig liver esterase-mediated d4TTP formation by HPLC analysis; format: ADME, Sus scrofa; conditions: in vitro; in short: as §1
[9] = Half life in human CEM/0 cell extracts by HPLC analysis; format: ADME, CCRF-CEM
In short: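 Cell extract prepared from CEM cells grown in RPMI-1640-based medium to ~3·10^6 cells/mL. Cells washed twice in cold PBS, resuspended at 10^8 cells/mL, sonicated, cleared at 10,000 rpm and stored at -80 °C. Prodrug at 6.0 mM hydrolysis solution in DMSO-d6 mixed with water and extract at 37 °C over time. Samples iced, sonicated and centrifuged; supernatant analysed by RP18 HPLC. t1/2 calculated as for chemical hydrolysis.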

SMILES	half-life [1] [h]	selectivity ratio [2]	EC50 [3] [µM]	EC50 [4] [µM]	CC50 [5] [µM]	EC50 [6] [µM]	half-life [7] [h]	Drug metabolism [8]	half-life [9] [h]
CCCCCCCCCCCCCCCCOC(=O)Oc1ccc(COP(=O)(OCc2ccc(OC(=O)CCCCCC)cc2)OP(=O)(O)OP(=O)(O)OC[C@@H]2C=C[C@H](n3cc(C)c(=O)[nH]c3=O)O2)cc1.N.N (stereo partly specified)	89								
CCCCCCCCCCCCCCCCCCOC(=O)Oc1ccc(COP(=O)(OCc2ccc(OC(=O)OCCCC)cc2)OP(=O)(O)OP(=O)(O)OC[C@@H]2C=C[C@H](n3cc(C)c(=O)[nH]c3=O)O2)cc1.N.N (stereo partly specified)	111								
CCCCCCCCCOC(=O)Oc1ccc(COP(=O)(OCc2ccc(OC(=O)CC)cc2)OP(=O)(O)OP(=O)(O)OC[C@@H]2C=C[C@H](n3cc(C)c(=O)[nH]c3=O)O2)cc1.N.N (stereo partly specified)	25	1150	0.04	1.76	84	0.073			
CCCCCCCCCCCCOC(=O)Oc1ccc(COP(=O)(OCc2ccc(OC(=O)CC)cc2)OP(=O)(O)OP(=O)(O)OC[C@@H]2C=C[C@H](n3cc(C)c(=O)[nH]c3=O)O2)cc1.N.N (stereo partly specified)	66	541	0.13	0.64	33	0.061	0.44	Metabolite_Detected	
CCCCCCCCCCCCOC(=O)Oc1ccc(COP(=O)(OCc2ccc(OC(=O)OCCCC)cc2)OP(=O)(O)OP(=O)(O)OC[C@@H]2C=C[C@H](n3cc(C)c(=O)[nH]c3=O)O2)cc1.N.N (stereo partly specified)	107	74	0.17	1.12	54	0.73	0.28	Metabolite_Detected	
CCCCCCOC(=O)Oc1ccc(COP(=O)(O)OP(=O)(O)OP(=O)(O)OC[C@@H]2C=C[C@H](n3cc(C)c(=O)[nH]c3=O)O2)cc1.N.N.N	544								
CCCCCCCCCCCCCCCCOC(=O)Oc1ccc(COP(=O)(OCc2ccc(OC(=O)CCCCCCCC)cc2)OP(=O)(O)OP(=O)(O)OC[C@@H]2C=C[C@H](n3cc(C)c(=O)[nH]c3=O)O2)cc1.N.N (stereo partly specified)	90						13.8	Metabolite_Detected	6.4
CCCCCCCCCCCCCCOC(=O)Oc1ccc(COP(=O)(OCc2ccc(OC(=O)CC)cc2)OP(=O)(O)OP(=O)(O)OC[C@@H]2C=C[C@H](n3cc(C)c(=O)[nH]c3=O)O2)cc1.N.N (stereo partly specified)	74								
CCCCCCCCCCCCCCCCCCOC(=O)Oc1ccc(COP(=O)(OCc2ccc(OC(=O)CCCC)cc2)OP(=O)(O)OP(=O)(O)OC[C@@H]2C=C[C@H](n3cc(C)c(=O)[nH]c3=O)O2)cc1.N.N (stereo partly specified)	74	1050	0.025	0.56	58	0.055			
CCCCCCCCCCCCCCCCOC(=O)Oc1ccc(COP(=O)(OCc2ccc(OC(C)=O)cc2)OP(=O)(O)OP(=O)(O)OC[C@@H]2C=C[C@H](n3cc(C)c(=O)[nH]c3=O)O2)cc1.N.N (stereo partly specified)	81								
CCCCCCCCCCCCOC(=O)Oc1ccc(COP(=O)(OCc2ccc(OC(=O)OCC)cc2)OP(=O)(O)OP(=O)(O)OC[C@@H]2C=C[C@H](n3cc(C)c(=O)[nH]c3=O)O2)cc1.N.N (stereo partly specified)	84	112	0.24	1.75	64	0.57	0.51	Metabolite_Detected	0.94
CCCCCCCCCCCCCCCCOC(=O)Oc1ccc(COP(=O)(OCCC#N)OP(=O)(O)OP(=O)(O)OC[C@@H]2C=C[C@H](n3cc(C)c(=O)[nH]c3=O)O2)cc1.N.N (stereo partly specified)	56	100	0.3	3.26	53	0.53			
CCCCCCCCCOC(=O)Oc1ccc(COP(=O)(OCc2ccc(OC(=O)OCCCCCCCCC)cc2)OP(=O)(O)OP(=O)(O)OC[C@@H]2C=C[C@H](n3cc(C)c(=O)[nH]c3=O)O2)cc1.N.N	101	100	0.09	0.23	34	0.34			
CCCCCCCCCCCCCCCCOC(=O)Oc1ccc(COP(=O)(OCc2ccc(OC(=O)CCCCCCCCC)cc2)OP(=O)(O)OP(=O)(O)OC[C@@H]2C=C[C@H](n3cc(C)c(=O)[nH]c3=O)O2)cc1.N.N (stereo partly specified)	85	100	0.078	0.24	16	0.16			
CCCCCCCCCCCOC(=O)Oc1ccc(COP(=O)(OCc2ccc(OC(=O)CC)cc2)OP(=O)(O)OP(=O)(O)OC[C@@H]2C=C[C@H](n3cc(C)c(=O)[nH]c3=O)O2)cc1.N.N (stereo partly specified)	52								
CCCCCCCCCCCCOC(=O)Oc1ccc(COP(=O)(O)OP(=O)(O)OP(=O)(O)OC[C@@H]2C=C[C@H](n3cc(C)c(=O)[nH]c3=O)O2)cc1.N.N.N	625	> 303	0.25	1.98	> 100	0.33			
CCCCCCCCCCCCOC(=O)Oc1ccc(COP(=O)(OCCC#N)OP(=O)(O)OP(=O)(O)OC[C@@H]2C=C[C@H](n3cc(C)c(=O)[nH]c3=O)O2)cc1.N.N (stereo partly specified)	30	> 212	0.23	2.48	> 100	0.47			
CCCCCCCCCCCCCCOC(=O)Oc1ccc(COP(=O)(OCc2ccc(OC(=O)CCCC)cc2)OP(=O)(O)OP(=O)(O)OC[C@@H]2C=C[C@H](n3cc(C)c(=O)[nH]c3=O)O2)cc1.N.N (stereo partly specified)	69								
CCCCCCCCCCCCCCCOC(=O)Oc1ccc(COP(=O)(OCc2ccc(OC(=O)CCCC)cc2)OP(=O)(O)OP(=O)(O)OC[C@@H]2C=C[C@H](n3cc(C)c(=O)[nH]c3=O)O2)cc1.N.N (stereo partly specified)	74								
CCCCCCCCCCCCOC(=O)Oc1ccc(COP(=O)(OCc2ccc(OC(=O)CCC)cc2)OP(=O)(O)OP(=O)(O)OC[C@@H]2C=C[C@H](n3cc(C)c(=O)[nH]c3=O)O2)cc1.N.N (stereo partly specified)	75								
CCCCCCCCCCOC(=O)Oc1ccc(COP(=O)(OCc2ccc(OC(=O)CC)cc2)OP(=O)(O)OP(=O)(O)OC[C@@H]2C=C[C@H](n3cc(C)c(=O)[nH]c3=O)O2)cc1.N.N (stereo partly specified)	34								
CCCCCCCCCOC(=O)Oc1ccc(COP(=O)(OCc2ccc(OC(=O)CCCCCCCCC)cc2)OP(=O)(O)OP(=O)(O)OC[C@@H]2C=C[C@H](n3cc(C)c(=O)[nH]c3=O)O2)cc1.N.N (stereo partly specified)	81	336	0.09	0.15	37	0.11			
CCCCCCCCCCCCCCCCOC(=O)Oc1ccc(COP(=O)(OCc2ccc(OC(=O)CC(C)C)cc2)OP(=O)(O)OP(=O)(O)OC[C@@H]2C=C[C@H](n3cc(C)c(=O)[nH]c3=O)O2)cc1.N.N (stereo partly specified)	77								
CCCCCCCCCCCC(=O)Oc1ccc(COP(=O)(O)OP(=O)(O)OP(=O)(O)OC[C@@H]2C=C[C@H](n3cc(C)c(=O)[nH]c3=O)O2)cc1.N.N.N	460								
CCCCCCCCCCCCCCCCOC(=O)Oc1ccc(COP(=O)(OCc2ccc(OC(=O)CCCC)cc2)OP(=O)(O)OP(=O)(O)OC[C@@H]2C=C[C@H](n3cc(C)c(=O)[nH]c3=O)O2)cc1.N.N (stereo partly specified)	74	656		0.12	21		1.6	Metabolite_Detected	3.7
CCCCCCCCCCCCOC(=O)Oc1ccc(COP(=O)(OCc2ccc(OC(=O)C(C)C)cc2)OP(=O)(O)OP(=O)(O)OC[C@@H]2C=C[C@H](n3cc(C)c(=O)[nH]c3=O)O2)cc1.N.N (stereo partly specified)	70								
CCCCCCCCCCCCOC(=O)Oc1ccc(COP(=O)(OCc2ccc(OC(=O)CCCC)cc2)OP(=O)(O)OP(=O)(O)OC[C@@H]2C=C[C@H](n3cc(C)c(=O)[nH]c3=O)O2)cc1.N.N (stereo partly specified)	87	675	0.017	0.073	27	0.04	0.17	Metabolite_Detected	1.2
CCCCCCCCCCCCCCCCOC(=O)Oc1ccc(COP(=O)(O)OP(=O)(O)OP(=O)(O)OC[C@@H]2C=C[C@H](n3cc(C)c(=O)[nH]c3=O)O2)cc1.N.N.N	> 1600	122	0.29	1.46	61	0.5			
Cc1cn([C@H]2C=C[C@@H](COP(=O)(O)OP(=O)(O)OP(=O)(O)O)O2)c(=O)[nH]c1=O [STAVUDINE TRIPHOSPHATE]	> 500								
Cc1cn([C@H]2C=C[C@@H](CO)O2)c(=O)[nH]c1=O [STAVUDINE]		> 116		31.1	> 50				
